Activity calls are given as the source filed them. The calls are words filed in the database; no cut-off is given here.

In assay [1] the test system is HL-60. Put plainly: Induction of apoptosis in human HL60 cells assessed as induction of DNA cleavage at 10 uM after 12 hrs by gel electrophoresis. The format is functional, cell-based. The gist of the method: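 HL-60 cells (1×10^6) were lysed in Tris pH 8.0/EDTA/0.5% SDS with RNase A for 1 h at 37 °C, then proteinase K for 2 h at 50 °C. DNA was phenol-chloroform extracted and run on 2% agarose with ethidium bromide staining. The legend gives 24 h treatment while the text gives 12 h.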

The subject of assay [2] is HL-60. The experiment in a line: Induction of apoptosis in human HL60 cells assessed as induction of PARP1 cleavage after 24 hrs by Western blot. The format is functional, cell-based. The gist of the method: (§1)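 About 7×10^5 exponentially growing HL-60 cells were treated at 37 °C for 6 or 24 h. Lysates in Hepes/NaCl/NP-40 buffer with protease inhibitors were cleared at 10 000g. 50 µg protein was run on 7.5% SDS-PAGE and probed with anti-PARP-1 (1:1000), with ECL detection. The 85 kDa fragment versus the 116 kDa intact band was the apoptosis marker.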

Assay [3] relates to HL-60. Put plainly: Induction of apoptosis in human HL60 cells assessed as cytochrome release at 10 uM by Western blot. The format is functional, cell-based. The gist of the method: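 Exponentially growing HL-60 cells were treated for 6 h. The cytosolic fraction was obtained by hypotonic sucrose-buffer swelling on ice, needle lysis, a 1000g spin, then 105 000g for 45 min at 4 °C. 50 µg cytosolic protein was run on SDS/15% PAGE and immunoblotted with anti-cytochrome c (1:250), with ECL detection.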
On the technique in general: In western blotting, separated proteins are transferred to a membrane and probed.

In assay [4] the test system is HL-60. Put plainly: Cytotoxicity against human HL60 cells after 72 hrs by MTT assay. The format is functional, cell-based. The following applies: HL-60, 72 h. The gist of the method: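 HL-60 cells kept in RPMI-1640 with 10% heat-inactivated FBS at 37 °C and 5% CO2, resuspended in fresh medium 24 h before treatment. Cells at 1×10^4/well were exposed continuously to a concentration series for 72 h at 37 °C, with final DMSO ≤0.5%. Read-out was MTT reduction at OD 570 nm as % of DMSO control. IC50 was curve-fitted for each experiment; points were triplicates.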
Background: Tetrazolium dyes change colour on reduction, which living cells bring about.

Assay [5] concerns HL-60. The experiment in a line: Induction of apoptosis in human HL60 cells assessed as morphological changes after 12 hrs by Hoechst 33258 staining based fluorescence microscopy. The assay is classed as functional, cell-based. The gist of the method:
(§2)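 HL-60 cells were treated for 12 h at 10–30 µM, with 10 µM etoposide as positive control. Cells were fixed in 3% paraformaldehyde for 10 min, then stained with 10 µg/mL Hoechst 33258 for 30 min at 37 °C. Nuclei with condensed or fragmented chromatin were scored as apoptotic, counting ≥500 cells per sample, in triplicate.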

Assay [6] concerns HL-60. Put plainly: Induction of apoptosis in human HL60 cells assessed as morphological changes at 30 uM after 12 hrs by Hoechst 33258 staining based fluorescence microscopy. The format is functional, cell-based. The gist of the method: as §2
Assay [7] has as its system HL-60. Put plainly: Induction of apoptosis in human HL60 cells at 30 uM after 12 hrs by Hoechst 33258 staining based fluorescence microscopy. The assay is classed as functional. The gist of the method: as §2
Assay [8] has as its system HL-60. The experiment in a line: Induction of apoptosis in human HL60 cells assessed as fold increase in caspase 3 activation at 30 uM relative to control. The assay is classed as functional. The gist of the method: (§3)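 HL-60 cells were exposed for 12 h to 1–30 µM. Lysates were made in Hepes pH 7.4/DTT/CHAPS buffer and protein was measured by Bradford. About 20 µg protein was incubated at 37 °C with DEVD-pNA (caspase-3) or IETD-pNA (caspase-8). Net A405 increase was expressed as fold over untreated control, in duplicate.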

The test system of assay [9] is HL-60. The experiment in a line: Induction of apoptosis in human HL60 cells assessed as fold increase in caspase 8 activation at 10 uM relative to control. The assay is classed as functional. The gist of the method:
as §3

In assay [10] the test system is HL-60. Put plainly: Induction of apoptosis in human HL60 cells assessed as induction of PARP1 cleavage after 6 hrs by Western blot. The format is functional, cell-based. The gist of the method:
as §1

Broadly, the IC50 is the point on the concentration scale where inhibition reaches its midpoint. Read a high IC50 as a need for much substance. `COc1c(-c2ccc(O)cc2)oc2c(C)c(O)c(C)c(O)c2c1=O`: the result with HL-60 [1], in the assay on HL-60 [2], in the assay on HL-60 [3] and in the assay with HL-60 [6] was Active. The compound also showed an IC50 with HL-60 [4] of 7.4 µM. In addition, the Activity entry with HL-60 [5] is “Dose-dependent effect”; in the assay on HL-60 [7] it was 26.6%.
Consider `COc1ccc(-c2oc3c(C)c(O)c(C)c(O)c3c(=O)c2OC)cc1`, for which the outcome with HL-60 [1], in the assay on HL-60 [2], in the assay on HL-60 [3], in the assay with HL-60 [10] and in the assay on HL-60 [6] was Active. For the same compound, the “fold change (FC)” value in the assay with HL-60 [8] is 1.9; in the assay on HL-60 [9], 3.7. Also, inhibition in the assay with HL-60 [4] was half-maximal at 1.7 µM (IC50). Besides, the Activity result with HL-60 [5] is “Dose-dependent effect”; in the assay on HL-60 [7], 47.8%.

(Values after ChEMBL document CHEMBL1151161, “Isolation from Eucalyptus occidentalis and identification of a new kaempferol derivative that induces apoptosis in human myeloid leukemia cells” (J Nat Prod, 2004).)
